Laboratory results reported in ChEMBL document CHEMBL3808312, “Bioactive Constituents of Glycyrrhiza uralensis (Licorice): Discovery of the Effective Components of a Traditional Herbal Medicine” (J Nat Prod, 2016).
Active and inactive are the calls of the source. The rule behind the calls is not given here.

Key:
SW480 [1] = test: Cytotoxicity against human SW480 cells assessed as reduction in cell viability at 10 uM after 24 hrs by MTS assay; assay type: functional
Method in brief: (§1)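 Cells seeded at 5 × 10^3/well and cultured overnight, then exposed to compounds for 24 h. Viability read by MTS. Media: SW480 in RPMI1640, A549 in DMEM, MCF7 in MEM. Irinotecan positive control.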

HepG2 [2] = test: Cytotoxicity against human HepG2 cells assessed as reduction in cell viability at 10 uM after 24 hrs by MTS assay; assay type: functional
A549 [3] = test: Cytotoxicity against human A549 cells assessed as reduction in cell viability at 10 uM after 24 hrs by MTS assay; assay type: functional; method in brief: as §1
MCF7 [4] = test: Cytotoxicity against human MCF7 cells assessed as reduction in cell viability at 10 uM after 24 hrs by MTS assay; assay type: functional; method in brief: as §1
HepG2 [5] = test: Cytotoxicity against human HepG2 cells assessed as reduction in cell viability after 24 hrs by MTS assay; assay type: functional, cell-based; settings: HepG2, 24 h
Method in brief: (§2)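 Cells seeded at 5 × 10^3/well and cultured overnight, then exposed to compounds for 24 h. Viability read by MTS. Media: SW480 in RPMI1640, A549 in DMEM, MCF7 in MEM. […] Irinotecan positive control.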

SW480 [6] = test: Cytotoxicity against human SW480 cells assessed as reduction in cell viability after 24 hrs by MTS assay; assay type: functional, cell-based; settings: SW480, 24 h; method in brief: as §2
A549 [7] = test: Cytotoxicity against human A549 cells assessed as reduction in cell viability after 24 hrs by MTS assay; assay type: functional, cell-based; settings: A549, 24 h; method in brief: as §2
MCF7 [8] = test: Cytotoxicity against human MCF7 cells assessed as reduction in cell viability after 24 hrs by MTS assay; assay type: functional, cell-based; settings: MCF7, 24 h; method in brief: as §2
[9] = target: T1, Tyrosinase (Homo sapiens) (UniProt P14679); test: Inhibition of tyrosinase (unknown origin) using L-tyrosine as substrate assessed as oxidation of L-tyrosine at 20 uM after 15 mins
T1 sequence (whole entry): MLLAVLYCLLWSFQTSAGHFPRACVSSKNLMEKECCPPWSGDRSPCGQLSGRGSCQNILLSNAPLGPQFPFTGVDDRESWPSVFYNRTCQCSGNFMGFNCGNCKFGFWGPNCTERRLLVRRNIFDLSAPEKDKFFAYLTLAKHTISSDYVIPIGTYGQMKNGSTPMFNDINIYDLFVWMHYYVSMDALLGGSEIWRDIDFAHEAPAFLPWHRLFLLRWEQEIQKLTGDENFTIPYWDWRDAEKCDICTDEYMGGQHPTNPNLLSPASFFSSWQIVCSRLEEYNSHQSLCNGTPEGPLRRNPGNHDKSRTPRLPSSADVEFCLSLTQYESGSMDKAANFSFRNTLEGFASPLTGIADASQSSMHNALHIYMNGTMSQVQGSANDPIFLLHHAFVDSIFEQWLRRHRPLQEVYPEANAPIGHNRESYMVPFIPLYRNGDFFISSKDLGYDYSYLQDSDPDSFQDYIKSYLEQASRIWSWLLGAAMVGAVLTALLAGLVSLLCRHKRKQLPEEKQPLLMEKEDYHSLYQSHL
Method in brief: (§3)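 Tyrosinase at 333 U/mL (stock) in 45 mM sodium phosphate, pH 6.6, with 2 mM L-tyrosine (stock). Incubated 37 °C for 15 min; oxidation read at 492 nm. Screened at 20 μM; dose-response for IC50. Glyasperin C positive control.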

Tyrosinase = target: T2, Tyrosinase (Homo sapiens, UniProt P14679); test: Inhibition of tyrosinase (unknown origin) using L-tyrosine as substrate assessed as oxidation of L-tyrosine after 15 mins; method in brief: as §3
T2 sequence (P14679 whole entry): T1 sequence (whole entry)

Influenza A virus = test: Antiviral activity against Influenza A virus A/WSN/33(H1N1) infected in MDCK cells at 100 uM preincubated with virus for 15 mins followed by cells addition measured at 36 hrs post infection; assay type: functional, A/WSN/1933(H1N1)
Method in brief: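 MDCK canine kidney cells grown in DMEM and infected with influenza A/WSN/33 (H1N1). Compounds screened at 100 μM. Oseltamivir phosphate served as the positive control.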

[10] = target: T3, Nuclear factor erythroid 2-related factor 2 (Homo sapiens) (UniProt Q16236); test: Activation of NRF2 transcription in human HepG2C8 cells at 10 uM after 6 hrs by luciferase reporter gene assay relative to control; assay type: cell-based
T3 sequence (whole entry): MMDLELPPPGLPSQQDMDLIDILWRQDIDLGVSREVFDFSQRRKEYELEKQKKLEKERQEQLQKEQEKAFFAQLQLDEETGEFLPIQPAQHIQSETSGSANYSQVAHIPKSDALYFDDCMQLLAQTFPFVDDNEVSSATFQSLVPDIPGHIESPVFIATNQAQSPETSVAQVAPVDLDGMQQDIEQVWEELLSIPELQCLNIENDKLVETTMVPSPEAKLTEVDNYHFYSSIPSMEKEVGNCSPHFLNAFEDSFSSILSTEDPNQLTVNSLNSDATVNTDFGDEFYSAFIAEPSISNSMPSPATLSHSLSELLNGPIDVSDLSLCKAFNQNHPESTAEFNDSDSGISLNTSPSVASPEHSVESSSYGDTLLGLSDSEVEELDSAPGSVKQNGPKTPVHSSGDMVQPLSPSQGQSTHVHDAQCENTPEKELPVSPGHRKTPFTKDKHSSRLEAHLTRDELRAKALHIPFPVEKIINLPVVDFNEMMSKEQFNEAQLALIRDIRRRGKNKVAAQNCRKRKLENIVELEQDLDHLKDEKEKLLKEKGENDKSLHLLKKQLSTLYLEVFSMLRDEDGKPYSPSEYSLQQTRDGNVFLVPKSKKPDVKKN
Method in brief: (§4)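 Luciferase reporter in HepG2C8 cells, which are HepG2 stably transfected with an Nrf2 luciferase reporter and grown in MEM. Screened at 10 μM, with dose-response over 2.5−40 μM. Activity expressed as fold of control. tBHQ positive control.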

[11] = target: T3, Nuclear factor erythroid 2-related factor 2 (Homo sapiens); test: Activation of NRF2 transcription in human HepG2C8 cells after 6 hrs by luciferase reporter gene assay; assay type: cell-based; method in brief: as §4
Mus musculus [12] = test: In vivo NRF2 activation in ip dosed C57BL/6J mouse assessed as increase in liver transcription of HO-1 administered as qd for 3 days measured 3 hrs post last dose by qRT-PCR analysis; assay type: functional, organism-based
Method in brief: (§5)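 Male C57BL/6J mice given compound in corn oil at 5 or 10 mg/kg ip for three consecutive days; controls received corn oil. Liver harvested 3 h after final dose. HO-1 and NQO-1 mRNA measured by qRT-PCR with mouse primers. Nrf2 and HO-1 protein measured by Western blot (20 μg, 10% SDS-PAGE, ECL).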

Mus musculus [13] = test: In vivo NRF2 activation in ip dosed C57BL/6J mouse assessed as increase in liver transcription of NQO-1 administered as qd for 3 days measured 3 hrs post last dose by qRT-PCR analysis; assay type: functional, organism-based; method in brief: as §5
Mus musculus [14] = test: In vivo increase in NRF2 levels in C57BL/6J mouse liver at 5 to 10 mg/kg, ip qd administered for 3 days measured 3 hrs post last dose by Western blot analysis; assay type: functional, organism-based; method in brief: as §5
Mus musculus [15] = test: In vivo increase in HO-1 levels in C57BL/6J mouse liver at 5 to 10 mg/kg, ip qd administered for 3 days measured 3 hrs post last dose by Western blot analysis; assay type: functional, organism-based; method in brief: as §5
Mus musculus [16] = test: Hepatoprotective activity in ip dosed C57BL/6J mouse assessed as reduction in CCL4-induced serum ALT level administered qd for 3 days followed by CCL4 addition at 3 hrs post last dose measured after 24 hrs; assay type: functional, organism-based
Method in brief: (§6)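 Seven-week-old male C57BL/6J mice, n = 10/group, given compound in corn oil (0.5 or 1 mg/mL) at 5 or 10 mg/kg ip once daily for 3 days. CCl4 at 200 μL/kg ip (2% v/v in corn oil) given 3 h after the last dose. Sacrifice at 24 h. Serum ALT/AST measured; liver GSH by GSH/GSSG kit normalized to BCA protein; left lobe H&E stained and scored blind at 4× and 20×.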

Mus musculus [17] = test: Hepatoprotective activity in ip dosed C57BL/6J mouse assessed as reduction in CCL4-induced serum AST level administered qd for 3 days followed by CCL4 addition at 3 hrs post last dose measured after 24 hrs; assay type: functional, organism-based; method in brief: as §6
Mus musculus [18] = test: Hepatoprotective activity in C57BL/6J mouse assessed as prevention of CCL4-induced severe hepatic lesions at 5 mg/kg, ip administered qd for 3 days followed by CCL4 addition at 3 hrs post last dose measured after 24 hrs by hematoxylin-eosin staining; assay type: functional, organism-based; method in brief: as §6
Mus musculus [19] = test: (§7) Hepatoprotective activity in C57BL/6J mouse assessed as attenuation of CCL4-mediated GSH level depletion measured as GSH level […] of protein at 5 mg/kg, ip administered qd for 3 days followed by CCL4 addition at 3 hrs post last dose measured after 24 hrs by GSH/GSSG assay (reference value: 0.86 +/- 0.38 nmol); assay type: functional; method in brief: as §6
Mus musculus [20] = test: as §7, with “at 10” for “at 5”; assay type: functional; method in brief: as §6
HepG2 [21] = test: Toxicity in human HepG2 cells at 20 to 40 uM; assay type: cell-based; settings: hepg2, 40 µM
[22] = target: T3, Nuclear factor erythroid 2-related factor 2 (Homo sapiens); test: Activation of NRF2 in human HepG2 cells assessed as induction of HO-1 transcription by RT-PCR analysis; assay type: cell-based
Method in brief: (§8)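 HepG2 cells treated with or without compound. HO-1 and NQO1 transcripts measured by RT-PCR after total RNA extraction and reverse transcription, amplified against β-actin with human primers. For protein, 20 μg lysate (RIPA) separated on 10% SDS-PAGE, blotted to PVDF, probed with antibodies to Nrf2, HO-1, NQO-1 and β-actin, and detected by ECL.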

[23] = target: T3, Nuclear factor erythroid 2-related factor 2 (Homo sapiens); test: Activation of NRF2 transcription in human HepG2C8 cells at 20 uM after 6 hrs by luciferase reporter gene assay relative to control; assay type: cell-based; method in brief: as §4
[24] = target: T3, Nuclear factor erythroid 2-related factor 2 (Homo sapiens); test: Activation of NRF2 transcription in human HepG2C8 cells at 40 uM after 6 hrs by luciferase reporter gene assay relative to control; assay type: cell-based; method in brief: as §4
[25] = target: T3, Nuclear factor erythroid 2-related factor 2 (Homo sapiens); test: Activation of NRF2 in human HepG2 cells assessed as induction of NQO-1 transcription by RT-PCR analysis; assay type: cell-based; method in brief: as §8
[26] = target: T3, Nuclear factor erythroid 2-related factor 2 (Homo sapiens); test: Activation of NRF2 in human HepG2 cells assessed as upregulation of HO-1 level by Western blot analysis; assay type: cell-based; method in brief: as §8
[27] = target: T3, Nuclear factor erythroid 2-related factor 2 (Homo sapiens); test: Activation of NRF2 in human HepG2 cells by Western blot analysis; assay type: cell-based; method in brief: as §8

Compound COc1cc2c(c(OC)c1CC=C(C)C)C[C@H](c1ccc(O)cc1O)CO2 [GLYASPERIN D] has an Activity (SW480 [1]) of 78%, an Activity (HepG2 [2]) of 99% and an Activity (A549 [3]) of 25%. It also gave an Activity (MCF7 [4]) of 98%, an IC50 (HepG2 [5]) of 3.8 µM and an IC50 (SW480 [6]) of 7.2 µM. For the same compound, the IC50 (A549 [7]) was 12.9 µM, the IC50 (MCF7 [8]) was 6.7 µM and the inhibition [9] was > 95%. It also gave an IC50 (Tyrosinase) of 154 nM.

In the case of COc1cc(O)ccc1/C=C/C(=O)c1ccc(O)cc1 [ECHINATIN], the Activity (Influenza A virus) is reported as >30%, the fold change (FC) [10] is reported as 5.46 and the Activity [11] is reported as “Dose-dependent effect”. The inhibition [9] was “Active”, the Activity (Mus musculus [12]) was “Dose-dependent effect” and the Activity (Mus musculus [13]) was “Dose-dependent effect”. For the same compound, the Activity (Mus musculus [14]) was “Active”, the Activity (Mus musculus [15]) was “Active” and the Activity (Mus musculus [16]) was “Dose-dependent effect”. For the same compound, the Activity (Mus musculus [17]) was “Dose-dependent effect”, the Activity (Mus musculus [18]) was “Active” and the Activity (Mus musculus [19]) was 2.42 nmol. For the same compound, the Activity (Mus musculus [20]) was 2.58 nmol, the Activity (HepG2 [21]) was “Toxic” and the Activity [22] was “Dose-dependent effect”. The fold change (FC) [23] was 6.8, the fold change (FC) [24] was 4.3 and the Activity [25] was “Dose-dependent effect”. For the same compound, the Activity [26] was “Dose-dependent effect” and the Activity [27] was “Dose-dependent effect”.
